The compounds below were run on OCI-AML2 (assay: Cytotoxicity against human OCI-AML2 cells assessed as cell viability after 72 hrs by MTS assay). Conditions: OCI-AML2, 72 h.
Format: functional, cell-based
Method in brief: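 Cells were seeded at 1-3 x 10^4 per well into wells already holding compound or vehicle, in triplicate. Incubation was 72 h at 37 °C in 5% CO2. Viability was read by MTS colorimetry relative to DMSO control, and EC50 was fitted to a standard dose-response curve where applicable.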

SMILES	IC50
CN(CC(=O)N(Cc1ccc(C2CCCCC2)cc1)c1ccc(C(=O)O)c(O)c1)S(=O)(=O)c1c(F)c(F)c(F)c(F)c1F	10 µM

These compounds were tested against Signal transducer and activator of transcription 3 (Homo sapiens, UniProt P40763) (assay: Competitive binding affinity to Stat3 SH2 domain (unknown origin) using 5-FAM-GpYLPQTV-NH2 as probe assessed as phosphopetide complex formation after 30 mins by fluorescence polarization assay). Conditions: not given.
Method in brief: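 Fluorescence polarization. Recombinant STAT protein was incubated with the 5-FAM-GpYLPQTV-NH2 peptide probe and inhibitor for 30 min. Polarized fluorescence was plotted against inhibitor concentration, and IC50 was obtained by fitting a dose-response curve.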

Signal transducer and activator of transcription 3, sequence (P40763 whole entry, the tested form may be a part): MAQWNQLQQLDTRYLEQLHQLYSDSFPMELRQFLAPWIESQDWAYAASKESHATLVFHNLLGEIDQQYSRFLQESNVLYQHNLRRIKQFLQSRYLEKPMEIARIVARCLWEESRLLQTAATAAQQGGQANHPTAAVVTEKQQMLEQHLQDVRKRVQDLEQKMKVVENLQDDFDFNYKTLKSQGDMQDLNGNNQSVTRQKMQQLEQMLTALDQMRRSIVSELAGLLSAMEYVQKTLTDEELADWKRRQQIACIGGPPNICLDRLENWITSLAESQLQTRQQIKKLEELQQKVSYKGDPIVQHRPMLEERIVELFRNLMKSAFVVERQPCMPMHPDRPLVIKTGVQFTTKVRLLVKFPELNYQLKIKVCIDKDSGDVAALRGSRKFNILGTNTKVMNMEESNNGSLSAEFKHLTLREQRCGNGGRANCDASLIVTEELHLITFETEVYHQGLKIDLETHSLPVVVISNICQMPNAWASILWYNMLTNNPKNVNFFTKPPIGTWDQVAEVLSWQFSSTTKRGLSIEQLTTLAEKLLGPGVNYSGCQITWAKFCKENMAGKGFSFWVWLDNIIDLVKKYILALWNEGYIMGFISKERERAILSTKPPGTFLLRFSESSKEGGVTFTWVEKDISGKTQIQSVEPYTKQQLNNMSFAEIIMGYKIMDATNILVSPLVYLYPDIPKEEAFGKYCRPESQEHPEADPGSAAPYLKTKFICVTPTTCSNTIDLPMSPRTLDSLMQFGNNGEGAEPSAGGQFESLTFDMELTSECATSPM

SMILES	IC50
O=C(O)c1ccc(N(Cc2ccc(C3CCCCC3)cc2)C(=O)CN(Cc2ccc(OC(F)(F)F)cc2)S(=O)(=O)c2c(F)c(F)c(F)c(F)c2F)cc1O	21.6 µM
CC(C)(C)OC(=O)N(CC(=O)N(Cc1ccc(C2CCCCC2)cc1)c1ccc(C(=O)O)c(O)c1)S(=O)(=O)c1c(F)c(F)c(F)c(F)c1F	27.4 µM
Cc1ccc(S(=O)(=O)N(CC(=O)N(Cc2ccc(C3CCCCC3)cc2)c2ccc(C(=O)O)c(O)c2)Cc2ccccn2)cc1	45.2 µM
O=C(O)c1ccc(N(Cc2ccc(C3CCCCC3)cc2)C(=O)CN(Cc2cccc(OC(F)(F)F)c2)S(=O)(=O)c2c(F)c(F)c(F)c(F)c2F)cc1O	17.8 µM
Cc1ccc(S(=O)(=O)N(CC(=O)N(Cc2ccc(C3CCCCC3)cc2)c2ccc(C(=O)O)c(O)c2)Cc2ccccc2N)cc1	24 µM
O=C(O)c1ccc(N(Cc2ccc(C3CCCCC3)cc2)C(=O)CN(Cc2c(F)cc(F)c(F)c2F)S(=O)(=O)c2c(F)c(F)c(F)c(F)c2F)cc1O	17.6 µM
O=C(O)c1ccc(N(Cc2ccc(C3CCCCC3)cc2)C(=O)CNS(=O)(=O)c2c(F)c(F)c(F)c(F)c2F)cc1O	32.4 µM
Cc1ccc(S(=O)(=O)N(CC(=O)N(Cc2ccc(C3CCCCC3)cc2)c2ccc(C(=O)O)c(O)c2)Cc2c(F)cc(F)c(F)c2F)cc1	15.4 µM
Cc1ccc(S(=O)(=O)N(CC(=O)N(Cc2ccc(C3CCCCC3)cc2)c2ccc(C(=O)O)c(O)c2)Cc2ccncc2)cc1	46.6 µM
CCCN(CC(=O)N(Cc1ccc(C2CCCCC2)cc1)c1ccc(C(=O)O)c(O)c1)S(=O)(=O)c1ccc(C)cc1	17.8 µM
O=C(O)c1ccc(N(Cc2ccc(C3CCCCC3)cc2)C(=O)CN(Cc2ccc3ccccc3c2)S(=O)(=O)c2c(F)c(F)c(F)c(F)c2F)cc1O	21.8 µM
COC(=O)c1ccccc1CN(CC(=O)N(Cc1ccc(C2CCCCC2)cc1)c1ccc(C(=O)O)c(O)c1)S(=O)(=O)c1c(F)c(F)c(F)c(F)c1F	17.4 µM
N#Cc1cccc(CN(CC(=O)N(Cc2ccc(C3CCCCC3)cc2)c2ccc(C(=O)O)c(O)c2)S(=O)(=O)c2c(F)c(F)c(F)c(F)c2F)c1	19.8 µM
CCCN(CC(=O)N(Cc1ccc(C2CCCCC2)cc1)c1ccc(C(=O)O)c(O)c1)S(=O)(=O)c1c(F)c(F)c(F)c(F)c1F	20.6 µM
O=C(O)c1ccc(N(Cc2ccc(C3CCCCC3)cc2)C(=O)CN(Cc2cccc(F)c2)S(=O)(=O)c2c(F)c(F)c(F)c(F)c2F)cc1O	17.8 µM
COC(=O)c1cccc(CN(CC(=O)N(Cc2ccc(C3CCCCC3)cc2)c2ccc(C(=O)O)c(O)c2)S(=O)(=O)c2ccc(C)cc2)c1	18.4 µM
Cc1ccc(S(=O)(=O)N(CC(=O)N(Cc2ccc(C3CCCCC3)cc2)c2ccc(C(=O)O)c(O)c2)Cc2cc(F)c(F)c(F)c2F)cc1	22.2 µM
O=C(O)c1ccc(N(Cc2ccc(C3CCCCC3)cc2)C(=O)CN(Cc2ccccc2)S(=O)(=O)c2c(F)c(F)c(F)c(F)c2F)cc1O	14.4 µM

SMILES	IC50
COC(=O)c1cccc(CN(CC(=O)N(Cc2ccc(C3CCCCC3)cc2)c2ccc(C(=O)O)c(O)c2)S(=O)(=O)c2c(F)c(F)c(F)c(F)c2F)c1	30.8 µM
C=CCN(CC(=O)N(Cc1ccc(C2CCCCC2)cc1)c1ccc(C(=O)O)c(O)c1)S(=O)(=O)c1ccc(C)cc1	> 50 µM
Cc1ccc(S(=O)(=O)N(CC(N)=O)CC(=O)N(Cc2ccc(C3CCCCC3)cc2)c2ccc(C(=O)O)c(O)c2)cc1	> 50 µM
Cc1ccc(S(=O)(=O)N(CC(=O)N(Cc2ccc(C3CCCCC3)cc2)c2ccc(C(=O)O)c(O)c2)Cc2cccnc2)cc1	> 50 µM
O=C(O)c1ccc(N(Cc2ccc(C3CCCCC3)cc2)C(=O)CN(Cc2ccc(Cl)cc2)S(=O)(=O)c2c(F)c(F)c(F)c(F)c2F)cc1O	13.8 µM
Cc1ccc(S(=O)(=O)N(CC(=O)N(Cc2ccc(C3CCCCC3)cc2)c2ccc(C(=O)O)c(O)c2)CC(C)C)cc1	17 µM
O=C(O)c1ccc(N(Cc2ccc(C3CCCCC3)cc2)C(=O)CN(Cc2cccc(Cl)c2)S(=O)(=O)c2c(F)c(F)c(F)c(F)c2F)cc1O	18.2 µM
O=C(O)c1ccc(N(Cc2ccc(C3CCCCC3)cc2)C(=O)CN(Cc2ccccc2F)S(=O)(=O)c2c(F)c(F)c(F)c(F)c2F)cc1O	28 µM
Cc1ccc(CN(CC(=O)N(Cc2ccc(C3CCCCC3)cc2)c2ccc(C(=O)O)c(O)c2)S(=O)(=O)c2c(F)c(F)c(F)c(F)c2F)cc1	14.4 µM
O=C(O)c1ccc(N(Cc2ccc(C3CCCCC3)cc2)C(=O)CN(Cc2ccc(F)cc2)S(=O)(=O)c2c(F)c(F)c(F)c(F)c2F)cc1O	17.6 µM
O=C(O)c1ccc(N(Cc2ccc(C3CCCCC3)cc2)C(=O)CN(Cc2c(F)c(F)cc(F)c2F)S(=O)(=O)c2c(F)c(F)c(F)c(F)c2F)cc1O	16.6 µM
Cc1ccc(S(=O)(=O)N(CC(=O)N(Cc2ccc(C3CCCCC3)cc2)c2ccc(C(=O)O)c(O)c2)Cc2ccccc2C#N)cc1	22.6 µM
Cc1ccc(S(=O)(=O)N(CC(=O)N(Cc2ccc(C3CCCCC3)cc2)c2ccc(C(=O)O)c(O)c2)Cc2ccccc2)cc1	14.4 µM
Cc1ccc(S(=O)(=O)N(CC(=O)N(Cc2ccc(C3CCCCC3)cc2)c2ccc(C(=O)O)c(O)c2)Cc2ccc(N)cc2)cc1	20.8 µM
Cc1ccc(S(=O)(=O)N(CC(=O)N(Cc2ccc(C3CCCCC3)cc2)c2ccc(C(=O)O)c(O)c2)Cc2c(F)c(F)cc(F)c2F)cc1	22.8 µM
Cc1ccc(S(=O)(=O)N(CC(=O)N(Cc2ccc(C3CCCCC3)cc2)c2ccc(C(=O)O)c(O)c2)Cc2ccccc2Cl)cc1	15.8 µM
Cc1cccc(CN(CC(=O)N(Cc2ccc(C3CCCCC3)cc2)c2ccc(C(=O)O)c(O)c2)S(=O)(=O)c2c(F)c(F)c(F)c(F)c2F)c1	14.6 µM
Cc1ccc(CN(CC(=O)N(Cc2ccc(C3CCCCC3)cc2)c2ccc(C(=O)O)c(O)c2)S(=O)(=O)c2ccc(C)cc2)cc1	> 50 µM

Next, values leading:

IC50	SMILES
12.4 µM	Cc1ccc(S(=O)(=O)N(CC(=O)N(Cc2ccc(C3CCCCC3)cc2)c2ccc(C(=O)O)c(O)c2)Cc2cccc(N)c2)cc1
12.4 µM	O=C(O)c1ccc(N(Cc2ccc(C3CCCCC3)cc2)C(=O)CN(Cc2cc(F)c(F)c(F)c2F)S(=O)(=O)c2c(F)c(F)c(F)c(F)c2F)cc1O
12.4 µM	Cc1ccc(S(=O)(=O)N(CC(=O)N(Cc2ccc(C3CCCCC3)cc2)c2ccc(C(=O)O)c(O)c2)Cc2cccc(C#N)c2)cc1
11.8 µM	Cc1ccc(S(=O)(=O)N(CC(=O)N(Cc2ccc(C3CCCCC3)cc2)c2ccc(C(=O)O)c(O)c2)Cc2ccc(OC(F)(F)F)cc2)cc1
11.6 µM	COC(=O)c1ccc(CN(CC(=O)N(Cc2ccc(C3CCCCC3)cc2)c2ccc(C(=O)O)c(O)c2)S(=O)(=O)c2ccc(C)cc2)cc1
11.4 µM	N#Cc1ccccc1CN(CC(=O)N(Cc1ccc(C2CCCCC2)cc1)c1ccc(C(=O)O)c(O)c1)S(=O)(=O)c1c(F)c(F)c(F)c(F)c1F
11 µM	Cc1ccc(S(=O)(=O)N(CC(=O)N(Cc2ccc(C3CCCCC3)cc2)c2ccc(C(=O)O)c(O)c2)Cc2ccc(F)cc2C(F)(F)F)cc1
11 µM	O=C(O)c1ccc(N(Cc2ccc(C3CCCCC3)cc2)C(=O)CN(Cc2ccccc2Cl)S(=O)(=O)c2c(F)c(F)c(F)c(F)c2F)cc1O
11 µM	Cc1ccc(S(=O)(=O)N(CC(=O)N(Cc2ccc(C3CCCCC3)cc2)c2ccc(C(=O)O)c(O)c2)Cc2ccc([N+](=O)[O-])cc2)cc1
10.6 µM	Cc1ccc(S(=O)(=O)N(CC(=O)N(Cc2ccc(C3CCCCC3)cc2)c2ccc(C(=O)O)c(O)c2)Cc2ccccc2F)cc1
10.2 µM	O=C(O)c1ccc(N(Cc2ccc(C3CCCCC3)cc2)C(=O)CN(Cc2ccccc2OC(F)(F)F)S(=O)(=O)c2c(F)c(F)c(F)c(F)c2F)cc1O
10 µM	Cc1ccc(S(=O)(=O)N(CC(=O)N(Cc2ccc(C3CCCCC3)cc2)c2ccc(C(=O)O)c(O)c2)Cc2ccccc2[N+](=O)[O-])cc1
9.6 µM	Cc1ccc(S(=O)(=O)N(CC(=O)N(Cc2ccc(C3CCCCC3)cc2)c2ccc(C(=O)O)c(O)c2)Cc2ccc(SC(F)(F)F)cc2)cc1
9.4 µM	N#Cc1ccc(CN(CC(=O)N(Cc2ccc(C3CCCCC3)cc2)c2ccc(C(=O)O)c(O)c2)S(=O)(=O)c2c(F)c(F)c(F)c(F)c2F)cc1
9 µM	Cc1ccc(S(=O)(=O)N(CC(=O)N(Cc2ccc(C3CCCCC3)cc2)c2ccc(C(=O)O)c(O)c2)Cc2cccc(F)c2)cc1
8.6 µM	Cc1ccc(S(=O)(=O)N(CC(=O)N(Cc2ccc(C3CCCCC3)cc2)c2ccc(C(=O)O)c(O)c2)Cc2ccc(C#N)cc2)cc1
8 µM	Cc1ccc(S(=O)(=O)N(CC(=O)N(Cc2ccc(C3CCCCC3)cc2)c2ccc(C(=O)O)c(O)c2)Cc2cccc(OC(F)(F)F)c2)cc1
7.6 µM	Cc1ccc(S(=O)(=O)N(CC(=O)N(Cc2ccc(C3CCCCC3)cc2)c2ccc(C(=O)O)c(O)c2)Cc2ccc(F)cc2)cc1
7.6 µM	CCOC(=O)c1ccc(CN(CC(=O)N(Cc2ccc(C3CCCCC3)cc2)c2ccc(C(=O)O)c(O)c2)S(=O)(=O)c2ccc(C)cc2)cc1
7.2 µM	Cc1ccc(S(=O)(=O)N(CC(=O)N(Cc2ccc(C3CCCCC3)cc2)c2ccc(C(=O)O)c(O)c2)Cc2ccccc2OC(F)(F)F)cc1
6.2 µM	Cc1ccc(S(=O)(=O)N(CC(=O)N(Cc2ccc(C3CCCCC3)cc2)c2ccc(C(=O)O)c(O)c2)Cc2ccc(Cl)cc2)cc1
6 µM	Cc1ccc(S(=O)(=O)N(CC(=O)N(Cc2ccc(C3CCCCC3)cc2)c2ccc(C(=O)O)c(O)c2)Cc2cccc(Cl)c2)cc1
5.2 µM	Cc1ccc(S(=O)(=O)N(CC(=O)N(Cc2ccc(C3CCCCC3)cc2)c2ccc(C(=O)O)c(O)c2)Cc2cccc(C)c2)cc1
5 µM	Cc1ccc(S(=O)(=O)N(CC(=O)N(Cc2ccc(C3CCCCC3)cc2)c2ccc(C(=O)O)c(O)c2)Cc2ccc3ccccc3c2)cc1
5 µM	Cc1ccc(S(=O)(=O)N(CC(=O)N(Cc2ccc(C3CCCCC3)cc2)c2ccc(C(=O)O)c(O)c2)Cc2cccc([N+](=O)[O-])c2)cc1

From ChEMBL document CHEMBL2429859, “Inhibiting aberrant signal transducer and activator of transcription protein activation with tetrapodal, small molecule Src homology 2 domain binders: promising agents against multiple myeloma” (J Med Chem, 2013)
